Common to all, as to format: cell-based
The target in assay [1] is T1, RNA polymerase II (Mus musculus) (UniProt P08775+Q8CFI7+P97760+A0A3Q4L2S8+Q80UW8+P61219+P62488+Q923G2+P60898+O08740+Q63871+P62876). Briefly: Inhibition of RNA polymerase II in mouse B16-F1 migrating cells assessed as fold change in Abi1-RNA stability at 0.1 mM measured by […] analysis relative to control cells.
Assay [2] concerns the target T1, RNA polymerase II (Mus musculus). The assay can be described thus: Inhibition of RNA polymerase II in mouse B16-F1 migrating cells assessed as fold change in Cbx1-RNA stability at 0.1 mM measured by […] analysis relative to control cells.
Assay [3] has the same target. Briefly: Inhibition of RNA polymerase II in mouse B16-F1 migrating cells assessed as fold change in Tk2-RNA stability at 0.1 mM measured by […] analysis relative to control cells.
Assay [4] shares this target. The assay can be described thus: Inhibition of RNA polymerase II in mouse B16-F1 migrating cells assessed as fold change in Ifit2-RNA stability at 0.1 mM measured by […] analysis relative to control cells. In outline: (§1)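 Mouse B16-F1 melanoma cells grown to confluence on fibronectin in DMEM/10% FCS at 37 °C, 7% CO2. Migration induced by multiple scratches and 3 h incubation; unscratched controls. DRB 0.1 mM added 3 h before lysis. RNA from poly A-selected mRNA was sequenced (RNA-seq, three replicates per DRB group). Fold change computed for DRB-treated migrating vs DRB-treated control cells; cutoffs fold change >1.3, FDR <0.05.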

The target is the same in assay [5]. The assay can be described thus: Inhibition of RNA polymerase II in mouse B16-F1 migrating cells assessed as fold change in Slc27a3-RNA stability at 0.1 mM measured by […] analysis relative to control cells.
The target is the same in assay [6]. The assay can be described thus: Inhibition of RNA polymerase II in mouse B16-F1 migrating cells assessed as fold change in Fth1-RNA stability at 0.1 mM measured by ChIP-seq analysis relative to control cells.
Assay [7] has the same target. Briefly: Inhibition of RNA polymerase II in mouse B16-F1 migrating cells assessed as fold change in Plekha2-RNA stability at 0.1 mM measured by […] analysis relative to control cells.
The target is the same in assay [8]. Briefly: Inhibition of RNA polymerase II in mouse B16-F1 migrating cells assessed as fold change in Bpnt1-RNA stability at 0.1 mM measured by […] analysis relative to control cells.
The target is the same in assay [9]. The assay can be described thus: Inhibition of RNA polymerase II in mouse B16-F1 migrating cells assessed as fold change in Pde12-RNA stability at 0.1 mM measured by […] analysis relative to control cells.
For assay [10] the target is unchanged. Briefly: Inhibition of RNA polymerase II in mouse B16-F1 migrating cells assessed as fold change in Bcap29-RNA stability at 0.1 mM measured by […] analysis relative to control cells.
Assay [11] has the same target. The assay can be described thus: Inhibition of RNA polymerase II in mouse B16-F1 migrating cells assessed as fold change in Zfp966-RNA stability at 0.1 mM measured by […] analysis relative to control cells.
Assay [12] shares this target. Briefly: Inhibition of RNA polymerase II in mouse B16-F1 migrating cells assessed as fold change in Cdk5rap3-RNA stability at 0.1 mM measured by […] analysis relative to control cells. In outline:
as §1

In assay [13] the target is Histone-lysine N-methyltransferase EZH2 (Mus musculus) (UniProt Q61188). The assay can be described thus: Inhibition of EZH2 in mouse B16-F1 migrating cells assessed as fold change in H3K27me3-buffered regulated Fam60a-mRNA expression at 3 uM measured by […] analysis relative to control cells. In a few lines: (§2)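 Confluent B16-F1 cells on fibronectin-coated plates, cultured at 37 °C and 7% CO2, were scratched at multiple sites to induce migration. They were then held 3 h in growth medium containing 3 µM GSK343, with the inhibitor added 3 h before lysis. Unscratched cells served as controls. Poly A mRNA was analysed by RNA-seq (n=3 GSK343, n=5 controls). Linear models removed batch effects, and buffered genes were those altered only under GSK343 (FDR <0.05, fold change >1.3).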

Assay [14] shares this target. Briefly: Inhibition of EZH2 in mouse B16-F1 migrating cells assessed as fold change in H3K27me3-buffered regulated Vegfc-mRNA expression at 3 uM measured by […] analysis relative to control cells. In a few lines:
(§3)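 Confluent B16-F1 cells on fibronectin-coated plates were scratched at multiple sites, washed once with DMEM and left to migrate 3 h in growth medium (37 °C, 7% CO2); unscratched cells served as control. GSK343 (3 µM) was added 3 h before lysis. Poly A mRNA was sequenced (RNA-seq), with 5 replicates for untreated and 3 for treated cells. Differential expression was called by linear model with batch correction, at FDR <0.05 and fold change ≥1.3.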

The target is the same in assay [15]. The assay can be described thus: Inhibition of EZH2 in mouse B16-F1 migrating cells assessed as fold change in H3K27me3-buffered regulated Ndufv3-mRNA expression at 3 uM measured by […] analysis relative to control cells. In a few lines: as §2
Assay [16] shares this target. Briefly: Inhibition of EZH2 in mouse B16-F1 migrating cells assessed as fold change in H3K27me3-independent regulated Eva1a-mRNA expression at 3 uM measured by ChIP-seq analysis relative to control cells. In a few lines: as §3
Assay [17] has the same target. The assay can be described thus: Inhibition of EZH2 in mouse B16-F1 migrating cells assessed as fold change in H3K27me3-buffered regulated 1810032O08Rik-mRNA expression at 3 uM measured by […] analysis relative to control cells. In a few lines:
as §2

Assay [18] shares this target. Briefly: Inhibition of EZH2 in mouse B16-F1 migrating cells assessed as fold change in H3K27me3-buffered regulated Map3k20-mRNA expression at 3 uM measured by ChIP-seq analysis relative to control cells. In a few lines: as §2
Assay [19] has the same target. Briefly: Inhibition of EZH2 in mouse B16-F1 migrating cells assessed as fold change in H3K27me3-buffered regulated Pltp-mRNA expression at 3 uM measured by […] analysis relative to control cells. In outline:
as §2

The target is the same in assay [20]. Briefly: Inhibition of EZH2 in mouse B16-F1 migrating cells assessed as fold change in H3K27me3-buffered regulated Ttc14-mRNA expression at 3 uM measured by ChIP-seq analysis relative to control cells. In outline: as §3
Assay [21] shares this target. The assay can be described thus: Inhibition of EZH2 in mouse B16-F1 migrating cells assessed as fold change in H3K27me3-buffered regulated Cmpk2-mRNA expression at 3 uM measured by ChIP-seq analysis relative to control cells. In a few lines:
as §2

The target is the same in assay [22]. The assay can be described thus: Inhibition of EZH2 in mouse B16-F1 migrating cells assessed as fold change in H3K27me3-buffered regulated Rev3l-mRNA expression at 3 uM measured by ChIP-seq analysis relative to control cells. In a few lines: as §2
For assay [23] the target is unchanged. Briefly: Inhibition of EZH2 in mouse B16-F1 migrating cells assessed as fold change in H3K27me3-buffered regulated Slc39a14-mRNA expression at 3 uM measured by […] analysis relative to control cells. In a few lines: as §3
For assay [24] the target is unchanged. The assay can be described thus: Inhibition of EZH2 in mouse B16-F1 migrating cells assessed as fold change in H3K27me3-buffered regulated Irf1-mRNA expression at 3 uM measured by […] analysis relative to control cells. In outline:
as §2

The text below walks through data of ChEMBL document CHEMBL5674883, “The Heterochromatin Landscape in Migrating Cells and the Importance of H3K27me3 for Associated Transcriptome Alterations” (Cells, 2018).

The structures appear in SMILES notation.

Sequence of Histone-lysine N-methyltransferase EZH2 (Mus musculus) (Q61188 whole entry): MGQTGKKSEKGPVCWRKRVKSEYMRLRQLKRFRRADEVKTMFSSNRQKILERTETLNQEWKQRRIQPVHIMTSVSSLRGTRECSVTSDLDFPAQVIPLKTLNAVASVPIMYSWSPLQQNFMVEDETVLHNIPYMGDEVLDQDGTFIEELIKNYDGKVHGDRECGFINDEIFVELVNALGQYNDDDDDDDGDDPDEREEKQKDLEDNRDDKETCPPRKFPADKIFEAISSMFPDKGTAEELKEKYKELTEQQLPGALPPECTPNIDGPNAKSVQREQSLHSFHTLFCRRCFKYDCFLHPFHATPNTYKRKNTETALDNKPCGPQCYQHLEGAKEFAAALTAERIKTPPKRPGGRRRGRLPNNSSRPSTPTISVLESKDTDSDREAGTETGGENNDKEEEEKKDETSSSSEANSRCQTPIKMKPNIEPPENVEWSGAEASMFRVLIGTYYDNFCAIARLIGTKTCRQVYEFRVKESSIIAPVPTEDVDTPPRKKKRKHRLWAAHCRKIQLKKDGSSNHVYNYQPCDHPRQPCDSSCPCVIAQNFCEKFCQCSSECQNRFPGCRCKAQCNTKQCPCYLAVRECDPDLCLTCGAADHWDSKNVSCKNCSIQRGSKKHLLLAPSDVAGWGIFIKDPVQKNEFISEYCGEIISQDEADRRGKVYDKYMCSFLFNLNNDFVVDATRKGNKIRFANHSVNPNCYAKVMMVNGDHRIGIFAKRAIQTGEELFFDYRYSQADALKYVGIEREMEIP

Regarding `OC[C@H]1O[C@@H](n2cnc3cc(Cl)c(Cl)cc32)[C@H](O)[C@@H]1O`, the log2FC in assay [1] was -0.62; in assay [2], -0.56; in assay [3], 0.79; in assay [4] it was -0.69; in assay [5], 0.65; in [6], 0.6. For the same compound, the log2FC in assay [7] was 0.71; in assay [8] it was -0.48; in assay [9] it was -0.77; in assay [10] it was -0.48; in [11], -0.82; in [12] it was 0.49.
Take `CCCc1cc(C)[nH]c(=O)c1CNC(=O)c1cc(-c2ccnc(N3CCN(C)CC3)c2)cc2c1cnn2C(C)C`: the log2FC in [13] is -0.61; in assay [14] it was -0.44; in assay [15], 0.38; in assay [16], 0.84; in [17], -1.08; in [18], -0.41. The log2FC in [19] was 0.39; in [20], -0.44; in assay [21] it was -0.46; in assay [22], -0.47; in assay [23] it was 0.46; in assay [24], -0.62.
